pEC50, pKi: −log10 of the molar value. Calls of active or inactive are those of the source. No cut-off for these calls is given here.
Tests used:
[1] = Inhibition of baker's yeast alpha-glucosidase using p-nitrophenyl-alpha-D-glucopyranoside substrate assessed as inhibition constant for enzyme-substrate-compound binding by measuring reduction in p-nitrophenolate formation
In short: (§1)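 Same α-glucosidase conditions: pH 6.8 phosphate buffer, 25 °C, A400 for p-nitrophenolate, 5% DMSO. Done for inhibitors exceeding 50% inhibition at 500 µM. Rates measured at 5 substrate concentrations from 0.25 to 4.0 K_m, each at a fixed inhibitor concentration, using 2–3 inhibitor concentrations. Lineweaver–Burk double reciprocal plots gave the inhibition mode and constants K_ia (E) and K_ib (ES).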

[2] = Antiproliferative activity against human HBL100 cells after 48 hrs by sulforhodamine B assay; type: functional; conditions: HBL-100, 48 h
In short: (§2)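 Exponentially growing cells trypsinized into penicillin/streptomycin medium, >97% viable by trypan blue. Seeded per well: 10,000 (A549, HBL-100, HeLa, SW1573), 15,000 (T-47D), 20,000 (WiDr). Treatment began day 1, DMSO stocks 40 mM, 0.25% DMSO as control, triplicate, 48 h. Cells fixed with cold TCA 60 min at 4 °C, SRB stained, OD492 read, medium background subtracted.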

[3] = system: HeLa; test: Potency index, ratio of GI50 for 5-fluorouracil to GI50 for compound against human HeLa cells after 48 hrs by sulforhodamine B assay; type: functional
[4] = Inhibition of baker's yeast alpha-glucosidase using p-nitrophenyl-alpha-D-glucopyranoside substrate assessed as reduction in p-nitrophenolate formation at 500 uM; conditions: Saccharomyces bayanus
In short: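 α-Glucosidase in 0.1 M phosphate buffer pH 6.8 with p-nitrophenyl-α-D-glucopyranoside at K_M (250 µM; K_M 0.25 mM). Inhibitor at 500 µM final or DMSO, DMSO 5% v/v.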

[5] = system: Saccharomyces bayanus; test: Un-competitive inhibition of baker's yeast alpha-glucosidase using p-nitrophenyl-alpha-D-glucopyranoside substrate assessed as reduction in p-nitrophenolate formation by Lineweaver-Burk plot; in short: as §1
[6] = system: WiDr; test: Potency index, ratio of GI50 for cisplatin to GI50 for compound against human WiDr cells after 48 hrs by sulforhodamine B assay; type: functional
[7] = system: HeLa; test: Antiproliferative activity against human HeLa cells after 48 hrs by sulforhodamine B assay; type: functional; in short: as §2
[8] = system: T47D; test: Antiproliferative activity against human T47D cells after 48 hrs by sulforhodamine B assay; type: functional; in short: as §2
[9] = system: A549; test: Antiproliferative activity against human A549 cells after 48 hrs by sulforhodamine B assay; type: functional; conditions: A549, 48 h; in short: as §2
[10] = system: T47D; test: Potency index, ratio of GI50 for 5-fluorouracil to GI50 for compound against human T47D cells after 48 hrs by sulforhodamine B assay; type: functional
[11] = Antioxidant activity assessed as H2O2 scavenging activity at 100 uM incubated for 20 mins by phenol red based assay; type: physicochemical
In short: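 Compound at 100 µM final, or DMSO control, in 0.1 M phosphate buffer pH 7.4 with H2O2 and 0.1 M NaCl, incubated in the dark at 37 °C for 20 min. Phenol red (0.2 mg/mL) and horseradish peroxidase (0.1 mg/mL) added, 15 min at 37 °C. NaOH added, 10 min at rt, A610 read. % reduction = (A_control − A_sample)/A_control × 100.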

[12] = system: WiDr; test: Potency index, ratio of GI50 for 5-fluorouracil to GI50 for compound against human WiDr cells after 48 hrs by sulforhodamine B assay; type: functional
[13] = system: SW1573; test: Antiproliferative activity against human SW1573 cells after 48 hrs by sulforhodamine B assay; type: functional; conditions: SW1573, 48 h; in short: as §2
[14] = Antioxidant activity assessed as DPPH free radical scavenging activity incubated for 30 mins; type: physicochemical
In short: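 DPPH in HPLC-grade solvent mixed with compound in DMSO at 7 concentrations, or with DMSO alone as control. Kept in the dark at rt for 30 min, then A515 read against a blank. % DPPH remaining = A_sample/A_control × 100, plotted against concentration; EC50 taken from the straight line. Triplicate.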

[15] = system: WiDr; test: Antiproliferative activity against human WiDr cells after 48 hrs by sulforhodamine B assay; type: functional; in short: as §2
[16] = system: T47D; test: Potency index, ratio of GI50 for cisplatin to GI50 for compound against human T47D cells after 48 hrs by sulforhodamine B assay; type: functional
[17] = Antioxidant activity assessed as inhibition of the lipid peroxidation at 0.74 mM incubated for 24 hrs by ferric thiocyanate method; type: physicochemical; conditions: 740 µM
In short: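 Ferric thiocyanate method at 0.74 mM. 10.0 mM DMSO stock combined with methanolic linoleic acid in 0.2 M phosphate buffer pH 7.0. AAPH added, then 24 h at 50 °C in the dark; DMSO served as control. An aliquot was diluted in H2O–DMSO with NH4SCN and FeCl2 in HCl. After 3 min at rt, A546 read. % inhibition relative to control.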

With Oc1ccc(/C=N/NC(=[Se])Nc2cccc3ccccc23)cc1 as the compound, how does the pKi [1] read?
The pKi was 4.23.

And the GI50 [2]?
Its GI50 is 2.1 µM.

What about the RatioGI50 [3] of the same compound?
Its RatioGI50 is 6.5.

And the inhibition [4]?
The inhibition was 100%.

And the inhibition [5]?
The inhibition was “Active”.

What about the RatioGI50 [6] of the same compound?
Its RatioGI50 is 11.

And the GI50 [7]?
Its GI50 is 2.2 µM.

What about the GI50 [8] of the same compound?
Its GI50 is 2.5 µM.

What about the GI50 [9] of the same compound?
Its GI50 is 1.3 µM.

What about the RatioGI50 [10] of the same compound?
Its RatioGI50 is 19.

And the “inhibition (INH)” value [11]?
Its value is 53.1%.

And the RatioGI50 [12]?
Its RatioGI50 is 21.

And the GI50 [13]?
Its GI50 is 2.3 µM.

And the pEC50 [14]?
The pEC50 was 4.66.

What about the GI50 [15] of the same compound?
Its GI50 is 2.3 µM.

What about the RatioGI50 [16] of the same compound?
The RatioGI50 was 6.

And the “inhibition (INH)” value [17]?
Its value is 23.3%.

Reference: ChEMBL document CHEMBL3414459, “Phenolic thio- and selenosemicarbazones as multi-target drugs” (Eur J Med Chem, 2015)
